Experimental findings from ChEMBL document CHEMBL5154924, “Discovery of In Vivo Active Sphingosine-1-phosphate Transporter (Spns2) Inhibitors” (J Med Chem, 2022) are described below.

Data set [1] concerns the target T1, Sphingosine-1-phosphate transporter SPNS2 (Mus musculus) (UniProt Q91VM4).
T1 sequence (whole entry): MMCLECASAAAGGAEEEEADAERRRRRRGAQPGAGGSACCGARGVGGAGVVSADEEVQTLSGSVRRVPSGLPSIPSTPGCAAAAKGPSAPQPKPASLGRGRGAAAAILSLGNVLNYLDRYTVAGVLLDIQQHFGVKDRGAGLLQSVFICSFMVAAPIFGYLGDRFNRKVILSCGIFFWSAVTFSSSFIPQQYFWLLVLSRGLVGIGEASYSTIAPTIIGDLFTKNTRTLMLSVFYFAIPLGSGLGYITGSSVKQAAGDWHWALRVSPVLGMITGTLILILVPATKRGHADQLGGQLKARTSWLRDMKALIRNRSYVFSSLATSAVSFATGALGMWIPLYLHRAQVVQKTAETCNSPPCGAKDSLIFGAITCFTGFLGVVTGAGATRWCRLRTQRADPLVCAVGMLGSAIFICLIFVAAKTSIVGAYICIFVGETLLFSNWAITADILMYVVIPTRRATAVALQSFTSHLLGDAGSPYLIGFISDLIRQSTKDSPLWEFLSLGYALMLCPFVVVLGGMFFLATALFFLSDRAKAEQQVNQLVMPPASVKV
Put plainly: (§1) Inhibition of mouse Spns2 transfected in human HeLa cells by measuring S1P release by LC/MS analysis. The class given is cell-based. The settings on record: dose <= 5.0 µM, DDE = dose-dependent effect. A digest of the protocol:
(§2)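 Mouse Spns2-transfected HeLa cells (G418-selected) held 18–20 h in RPMI 1640/0.2% fatty acid-free BSA containing 1 mM 4-deoxypyridoxine, 2 mM NaF and 0.2 mM Na₃VO₄ across a compound concentration series. Released S1P quantified by LC-MS/MS with d₇-S1P internal standard; IC50 calculated from the concentration–effect curve.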

Data set [2] concerns the target T2, Sphingosine-1-phosphate transporter SPNS2 (Mus musculus, UniProt Q91VM4).
T2 sequence (Q91VM4 whole entry): T1 sequence (whole entry)
The description is as §1. The class given is cell-based. A digest of the protocol:
as §2

In data set [3] the target is T1, Sphingosine-1-phosphate transporter SPNS2 (Mus musculus). Put plainly: Inhibition of mouse Spns2 transfected in human HeLa cells by measuring S1P release at 2 uM by LC/MS analysis relative to control. The format is cell-based. A digest of the protocol:
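HeLa cells stably transfected with mouse Spns2 and selected with G418, grown to near confluence. Medium replaced with RPMI 1640/0.2% fatty acid-free BSA containing 1 mM 4-deoxypyridoxine, 2 mM NaF and 0.2 mM Na₃VO₄. Compound added to duplicate wells, incubated 18–20 h. Medium S1P measured by LC-MS/MS against d₇-S1P after TCA precipitation and methanol extraction. Inhibition expressed relative to no-inhibitor control.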

The target of another data set is Sphingosine kinase 1 (Mus musculus, UniProt Q8CI15). Put plainly: Inhibition of recombinant mouse SphK1 transfected in HEK293T cells using D-erythro-sphingosine measured after 20 mins in presence of gamma-[p32]-ATP by autoradiography and liquid scintillation counting method. The format is cell-based.
Another data set addresses T3, Sphingosine kinase 2 (Mus musculus, UniProt Q9JIA7).
T3 sequence (Q9JIA7 whole entry): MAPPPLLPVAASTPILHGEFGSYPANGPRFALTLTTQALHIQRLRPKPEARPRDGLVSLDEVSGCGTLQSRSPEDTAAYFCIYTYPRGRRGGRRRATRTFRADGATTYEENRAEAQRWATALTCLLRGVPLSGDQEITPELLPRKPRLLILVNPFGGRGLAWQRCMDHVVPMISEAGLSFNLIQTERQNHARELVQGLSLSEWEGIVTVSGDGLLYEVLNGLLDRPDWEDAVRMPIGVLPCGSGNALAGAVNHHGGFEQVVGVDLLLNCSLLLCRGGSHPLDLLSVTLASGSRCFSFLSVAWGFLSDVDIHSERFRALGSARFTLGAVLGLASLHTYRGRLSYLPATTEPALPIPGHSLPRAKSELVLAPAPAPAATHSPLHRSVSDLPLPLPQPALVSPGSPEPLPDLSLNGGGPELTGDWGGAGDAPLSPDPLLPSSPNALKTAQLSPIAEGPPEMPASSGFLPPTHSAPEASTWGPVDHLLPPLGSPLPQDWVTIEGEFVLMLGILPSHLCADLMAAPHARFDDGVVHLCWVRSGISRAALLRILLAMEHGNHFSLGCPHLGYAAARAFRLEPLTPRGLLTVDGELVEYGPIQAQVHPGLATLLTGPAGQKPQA
The experiment in a line: Inhibition of recombinant mouse SphK2 transfected in HEK293T cells using D-erythro-sphingosine measured after 20 mins in presence of gamma-[p32]-ATP by autoradiography and liquid scintillation counting method. The class given is cell-based. A digest of the protocol: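 Lysate of mouse SphK2 from baculovirus-infected Sf9 or transfected HEK293T cells (0.02–0.03 mg protein). Buffer: 20 mM Tris-Cl pH 7.4 with MgCl₂, phosphatase/protease inhibitors, 10% glycerol and 1 M KCl. Substrate 5 μM D-erythro-sphingosine, 10 μM γ-[³²P]ATP, compound 10–30,000 nM. Reaction run 20 min at 37 °C, then lipids extracted and separated by TLC. Product detected by autoradiography and quantified by scintillation counting; run in duplicate.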

The species named for data set [4] is Mus musculus. Put plainly: Selectivity ratio of IC50 for mouse SphK1 to recombinant mouse Snps2.
The species entered for data set [5] is Mus musculus. Put plainly: Selectivity ratio of IC50 for mouse SphK2 to recombinant mouse Snps2.
Data set [6] relates to Mus musculus. The experiment in a line: In vivo inactivation of Spns2 gene in C57BL/6j mouse assessed as decrease in circulating lymphocytes at 20 mg/kg, ip measured after 4 hrs by blood analyzer. The class given is functional, organism-based. The gist of the method: (§3)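 Blood drawn 4 h postdose. Lymphocytes counted from 20 μL blood on a haematology analyzer; plasma S1P quantified by LC-MS/MS. Compared with vehicle-treated controls by t-test.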

Data set [7] relates to Mus musculus. The experiment in a line: In vivo inactivation of Spns2 gene in C57BL/6j mouse assessed as decrease in plasma S1P at 20 mg/kg, ip measured after 4 hrs by LC-MS/MS analysis. The format is functional, organism-based. A digest of the protocol: as §3
Data set [8] can be described thus: Half life in Sprague-Dawley rat plasma at 10 mg/kg, ip by LC-MS/MS analysis. The class given is ADME, organism-based. A digest of the protocol: (§4)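 Single intraperitoneal dose to 4-week-old male rats (n = 4); vehicle 36.1% PEG400/9.1% ethanol/4.6% Solutol/50% H₂O. Tail-nick whole blood (ca. 70 μL) collected at 0, 0.5, 1, 2, 4, 6 and 24 h postdose. Plasma drug levels quantified by LC-MS/MS with an internal standard.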

The nature of data set [9]: Drug concentration in Sprague-Dawley rat plasma at 10 mg/kg, ip at 24 hrs by LC-MS/MS analysis. The class given is ADME, organism-based. A digest of the protocol:
as §4

The nature of data set [10]: Drug concentration in Sprague-Dawley rat plasma at 10 mg/kg, ip at 2 hrs by LC-MS/MS analysis. The format is ADME, organism-based. A digest of the protocol: as §4
The subject of another data set is Rattus norvegicus. The experiment in a line: In vivo inactivation of Spns2 gene in Sprague-Dawley rat assessed as decrease in circulating lymphocytes at 10 mg/kg, ip measured upto 24 hrs by blood analyzer. The format is functional. The arrangement: scale not given: the % may be the effect or the level left. The gist of the method:
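Male rats 4 weeks old (n = 4) received a single intraperitoneal dose in PEG400/ethanol/Solutol/water vehicle. Tail-nick blood sampled at 0, 0.5, 1, 2, 4, 6 and 24 h. Lymphocytes counted from 20 μL blood on a haematology analyzer; counts compared with time 0.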

SMILES strings stand for the structures. Activity calls are given as the source filed them. Some results are limits rather than exact numbers.

Chain of Sphingosine kinase 1 (Q8CI15 whole entry): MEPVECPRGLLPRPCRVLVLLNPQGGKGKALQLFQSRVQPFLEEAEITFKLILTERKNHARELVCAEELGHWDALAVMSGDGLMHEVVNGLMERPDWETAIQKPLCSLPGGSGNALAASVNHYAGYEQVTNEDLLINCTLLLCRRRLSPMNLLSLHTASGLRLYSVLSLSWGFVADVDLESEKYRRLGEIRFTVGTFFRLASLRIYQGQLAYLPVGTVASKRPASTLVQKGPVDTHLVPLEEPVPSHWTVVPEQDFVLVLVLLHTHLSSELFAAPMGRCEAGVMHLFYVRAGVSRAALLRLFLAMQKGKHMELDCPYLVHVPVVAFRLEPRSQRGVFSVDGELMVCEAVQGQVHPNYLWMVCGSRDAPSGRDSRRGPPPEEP

What is called inhibition is the share of the control response that was lost under treatment. One may read the IC50 as the point on the concentration scale where inhibition reaches its midpoint. Usually half-life stands for the time needed for the level to fall by half in the phase considered. With `CCCCCCCCCCc1ccc(-c2noc(CCCN)n2)cc1.Cl`, the inhibition result in data set [1] is “Dde”; in data set [3], 67%. The IC50 in data set [2] was 1.93 µM; on Sphingosine kinase 1, at least 30 µM; on Sphingosine kinase 2, 30 µM. Further, the Ratio IC50 in the data set listed under Mus musculus [4] and in the data set listed under Mus musculus [5] was 15 throughout. Also, the inhibition entry with Mus musculus [6] and with Mus musculus [7] was “Active” throughout. The molecule also yielded a half-life in [8] of over 8 h. In [9], this molecule displayed a concentration at 24 h of 2 µM. In addition, the concentration at 2 h in [10] was determined as 5 µM. The Activity with Rattus norvegicus was determined as 25%.
